Results taken from ChEMBL document CHEMBL3272226, “Synthesis and dopaminergic activity of (+/-)-, (+)-, and (-)-2-dipropylamino-5-hydroxy-1,2,3,4-tetrahydronaphthalene” (1976).
Active and inactive are the calls of the source. The rule behind the calls is not given here.

Legend:
Rattus norvegicus [1] = test: Dopaminergic activity in sc dosed Sprague-Dawley rat assessed as induction of stereotyped behavior administered for 30 to 50 mins; format: functional; details: for minimal effective dose: Rattus norvegicus, Sprague-Dawley, sc, read-out: MED
Outline: (§1)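 Sprague-Dawley male rats, three per dose, dosed sc with HCl or HI salts in saline (doses as free base); minimum dose inducing stereotyped behavior lasting 30-50 min determined.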

Canis familiaris [2] = test: Dopaminergic activity in dog assessed as induction of emesis administered intramuscularly measured up to 20 hrs; format: functional, Canis lupus familiaris; details: for minimal effective dose: Canis lupus familiaris, im, 20 h, read-out: MED
Outline: (§2)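 Dogs, three to five per dose, given im injection of test solutions (HCl or HI salts dissolved in saline, doses as free base); minimum emetic dose determined.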

Rattus norvegicus [3] = test: Dopaminergic activity in (+)-6-(dipropylamino)-5,6,7,8-tetrahydronaphthalen-1-ol-pretreated sc dosed Sprague-Dawley rat assessed as induction of stereotyped behavior administered for 30 to 50 mins; format: functional, organism-based; outline: as §1
Canis familiaris [4] = test: Dopaminergic activity in (+)-6-(dipropylamino)-5,6,7,8-tetrahydronaphthalen-1-ol-pretreated dog assessed as induction of emesis administered intramuscularly measured up to 20 hrs; format: functional, organism-based; details: Canis lupus familiaris; outline: as §2

SMILES: CCCN(CCC)C1CCc2cc(O)ccc2C1 (racemic)
- minimal effective dose (Rattus norvegicus [1]): 13 mg/kg
- minimal effective dose (Canis familiaris [2]): 0.036 mg/kg

SMILES: CCCN(CCC)C1CCc2ccc(O)cc2C1 (racemic)
- minimal effective dose (Rattus norvegicus [1]): 23 mg/kg
- minimal effective dose (Canis familiaris [2]): 0.013 mg/kg

SMILES: CCCN(CCC)C1CCc2c(O)cccc2C1 (racemic) [5-OH-DPAT]
- MED (Rattus norvegicus [1]): 0.09 mg/kg
- MED (Canis familiaris [2]): 0.004 mg/kg

SMILES: CN1CCc2cccc3c2[C@H]1Cc1ccc(O)c(O)c1-3
- Activity (Rattus norvegicus [3]): Active
- Activity (Canis familiaris [4]): Active

SMILES: CCCN(CCC)C1CCc2c(O)cccc2C1 (single isomer, unassigned; (-))
- Activity (Rattus norvegicus [3]): Active
- Activity (Canis familiaris [4]): Active

SMILES: CCCN(CCC)C1CCc2c(O)cccc2C1 (single isomer, unassigned; (+)) [5-OH-DPAT]
- MED (Rattus norvegicus [1]): >1.8 mg/kg
- MED (Canis familiaris [2]): >0.08 mg/kg

SMILES: CCCN(CCC)C1CCc2c(O)cccc2C1 (single isomer, unassigned; (-)) [5-OH-DPAT]
- MED (Rattus norvegicus [1]): 0.05 mg/kg
- MED (Canis familiaris [2]): 0.002 mg/kg
